System: HEK-293T
Test: Multiplex assay against HEK293T;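 for Population Tubulin-Different-Phenotype (%): share of the cells with healthy nuclei that show this phenotype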
Format: toxicity, cell-based
Conditions: human
Procedure, shortened: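 Per cents of healthy-nucleus cells form the tubulin, mitochondrial-mass and membrane-permeability phenotype values. Live cells were stained at seeding with Hoechst33342, BioTracker Green Microtubule Cytoskeleton Dye, MitoTracker Red and Annexin V Alexa Fluor 680. After compound addition they were imaged on a CQ1 microscope at 37°C and 5% CO2, and CellPathfinder machine-learning gating split them into Hoechst high-intensity objects or normal cells, normal cells into healthy, pyknosed or fragmented nuclei, and pyknosed cells into mitotic or apoptotic.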

[1] = 12 h, 1 µM, compound concentration 1 uM, replicate 1
[2] = 12 h, 1 µM, compound concentration 1 uM, replicate 2
[3] = 12 h, 10 µM, compound concentration 10 uM, replicate 1
[4] = 12 h, 10 µM, compound concentration 10 uM, replicate 2
[5] = 24 h, 1 µM, compound concentration 1 uM, replicate 1
[6] = 24 h, 1 µM, compound concentration 1 uM, replicate 2
[7] = 24 h, 10 µM, compound concentration 10 uM, replicate 1
[8] = 24 h, 10 µM, compound concentration 10 uM, replicate 2
[9] = 48 h, 1 µM, compound concentration 1 uM, replicate 1
[10] = 48 h, 1 µM, compound concentration 1 uM, replicate 2
[11] = 48 h, 10 µM, compound concentration 10 uM, replicate 1
[12] = 48 h, 10 µM, compound concentration 10 uM, replicate 2

## CC(C)CC(=O)Nc1[nH]nc2c1CN(C(=O)C1CCN(C)CC1)C2(C)C [PHA-793887]
[1]
  Population Apoptotic (%): 21%
  Population Fragmented Nuclei (%): 10%
  Population Healthy Nuclei (%): 72%
  Population Hoechst High Intensity Objects (%): 8%
  Population Membrane Permeable-Phenotype (%): 5%
  Population Mitochondria Different-Phenotype (%): 4%
  Population Mitotic Cells (%): 78%
  Population Normal (%): 91%
  Population Pyknosed Nuclei (%): 17%
  Population Tubulin-Different-Phenotype (%): 2%
  Total Cell Count: 604
[2]
  Population Apoptotic (%): 20%
  Population Fragmented Nuclei (%): 9%
  Population Healthy Nuclei (%): 87%
  Population Hoechst High Intensity Objects (%): 2%
  Population Membrane Permeable-Phenotype (%): 1%
  Population Mitochondria Different-Phenotype (%): 6%
  Population Mitotic Cells (%): 80%
  Population Normal (%): 97%
  Population Pyknosed Nuclei (%): 3%
  Population Tubulin-Different-Phenotype (%): 4%
  Total Cell Count: 1420
[3]
  Population Apoptotic (%): 21%
  Population Fragmented Nuclei (%): 13%
  Population Healthy Nuclei (%): 69%
  Population Hoechst High Intensity Objects (%): 12%
  Population Membrane Permeable-Phenotype (%): 2%
  Population Mitochondria Different-Phenotype (%): 7%
  Population Mitotic Cells (%): 78%
  Population Normal (%): 87%
  Population Pyknosed Nuclei (%): 16%
  Population Tubulin-Different-Phenotype (%): 3%
  Total Cell Count: 585
[4]
  Population Apoptotic (%): 25%
  Population Fragmented Nuclei (%): 7%
  Population Healthy Nuclei (%): 89%
  Population Hoechst High Intensity Objects (%): 5%
  Population Membrane Permeable-Phenotype (%): 0%
  Population Mitotic Cells (%): 74%
  Population Normal (%): 94%
  Population Pyknosed Nuclei (%): 2%
  Population Tubulin-Different-Phenotype (%): 2%
  Total Cell Count: 1190
[5]
  Population Apoptotic (%): 27%
  Population Fragmented Nuclei (%): 9%
  Population Healthy Nuclei (%): 81%
  Population Hoechst High Intensity Objects (%): 4%
  Population Membrane Permeable-Phenotype (%): 7%
  Population Mitochondria Different-Phenotype (%): 3%
  Population Mitotic Cells (%): 72%
  Population Normal (%): 95%
  Population Pyknosed Nuclei (%): 9%
  Population Tubulin-Different-Phenotype (%): 4%
  Total Cell Count: 638
[6]
  Population Apoptotic (%): 11%
  Population Fragmented Nuclei (%): 23%
  Population Healthy Nuclei (%): 72%
  Population Hoechst High Intensity Objects (%): 3%
  Population Membrane Permeable-Phenotype (%): 2%
  Population Mitochondria Different-Phenotype (%): 2%
  Population Mitotic Cells (%): 88%
  Population Normal (%): 96%
  Population Pyknosed Nuclei (%): 3%
  Population Tubulin-Different-Phenotype (%): 6%
  Total Cell Count: 1935
[7]
  Population Apoptotic (%): 25%
  Population Fragmented Nuclei (%): 13%
  Population Healthy Nuclei (%): 70%
  Population Hoechst High Intensity Objects (%): 15%
  Population Membrane Permeable-Phenotype (%): 4%
  Population Mitochondria Different-Phenotype (%): 7%
  Population Mitotic Cells (%): 75%
  Population Normal (%): 84%
  Population Pyknosed Nuclei (%): 15%
  Population Tubulin-Different-Phenotype (%): 8%
  Total Cell Count: 545
[8]
  Population Apoptotic (%): 36%
  Population Fragmented Nuclei (%): 11%
  Population Healthy Nuclei (%): 86%
  Population Hoechst High Intensity Objects (%): 4%
  Population Membrane Permeable-Phenotype (%): 1%
  Population Mitotic Cells (%): 63%
  Population Normal (%): 95%
  Population Pyknosed Nuclei (%): 2%
  Population Tubulin-Different-Phenotype (%): 4%
  Total Cell Count: 1297

## CCCSc1nc(N[C@@H]2C[C@H]2c2ccc(F)c(F)c2)c2nnn([C@@H]3C[C@H](OCCO)[C@@H](O)[C@H]3O)c2n1 [TICAGRELOR]
[1]
  Population Apoptotic (%): 56%
  Population Fragmented Nuclei (%): 19%
  Population Healthy Nuclei (%): 35%
  Population Hoechst High Intensity Objects (%): 18%
  Population Membrane Permeable-Phenotype (%): 4%
  Population Mitochondria Different-Phenotype (%): 89%
  Population Mitotic Cells (%): 43%
  Population Normal (%): 81%
  Population Pyknosed Nuclei (%): 45%
  Population Tubulin-Different-Phenotype (%): 54%
  Total Cell Count: 167
[2]
  Population Apoptotic (%): 9%
  Population Fragmented Nuclei (%): 3%
  Population Healthy Nuclei (%): 49%
  Population Hoechst High Intensity Objects (%): 3%
  Population Membrane Permeable-Phenotype (%): 10%
  Population Mitochondria Different-Phenotype (%): 21%
  Population Mitotic Cells (%): 90%
  Population Normal (%): 96%
  Population Pyknosed Nuclei (%): 46%
  Population Tubulin-Different-Phenotype (%): 27%
  Total Cell Count: 190
[3]
  Population Apoptotic (%): 68%
  Population Fragmented Nuclei (%): 34%
  Population Healthy Nuclei (%): 4%
  Population Hoechst High Intensity Objects (%): 20%
  Population Membrane Permeable-Phenotype (%): 14%
  Population Mitochondria Different-Phenotype (%): 85%
  Population Mitotic Cells (%): 31%
  Population Normal (%): 79%
  Population Pyknosed Nuclei (%): 60%
  Population Tubulin-Different-Phenotype (%): 85%
  Total Cell Count: 178
[4]
  Population Apoptotic (%): 85%
  Population Fragmented Nuclei (%): 6%
  Population Healthy Nuclei (%): 26%
  Population Hoechst High Intensity Objects (%): 4%
  Population Membrane Permeable-Phenotype (%): 2%
  Population Mitochondria Different-Phenotype (%): 95%
  Population Mitotic Cells (%): 14%
  Population Normal (%): 95%
  Population Pyknosed Nuclei (%): 66%
  Population Tubulin-Different-Phenotype (%): 93%
  Total Cell Count: 176
[5]
  Population Apoptotic (%): 46%
  Population Fragmented Nuclei (%): 23%
  Population Healthy Nuclei (%): 32%
  Population Hoechst High Intensity Objects (%): 18%
  Population Membrane Permeable-Phenotype (%): 2%
  Population Mitochondria Different-Phenotype (%): 75%
  Population Mitotic Cells (%): 53%
  Population Normal (%): 81%
  Population Pyknosed Nuclei (%): 44%
  Population Tubulin-Different-Phenotype (%): 45%
  Total Cell Count: 181
[6]
  Population Apoptotic (%): 18%
  Population Fragmented Nuclei (%): 4%
  Population Healthy Nuclei (%): 62%
  Population Hoechst High Intensity Objects (%): 3%
  Population Membrane Permeable-Phenotype (%): 7%
  Population Mitochondria Different-Phenotype (%): 28%
  Population Mitotic Cells (%): 81%
  Population Normal (%): 96%
  Population Pyknosed Nuclei (%): 33%
  Population Tubulin-Different-Phenotype (%): 48%
  Total Cell Count: 257
[7]
  Population Apoptotic (%): 76%
  Population Fragmented Nuclei (%): 35%
  Population Healthy Nuclei (%): 6%
  Population Hoechst High Intensity Objects (%): 21%
  Population Mitochondria Different-Phenotype (%): 77%
  Population Mitotic Cells (%): 23%
  Population Normal (%): 78%
  Population Pyknosed Nuclei (%): 57%
  Population Tubulin-Different-Phenotype (%): 88%
  Total Cell Count: 178
[8]
  Population Apoptotic (%): 89%
  Population Fragmented Nuclei (%): 4%
  Population Healthy Nuclei (%): 26%
  Population Hoechst High Intensity Objects (%): 7%
  Population Membrane Permeable-Phenotype (%): 0%
  Population Mitochondria Different-Phenotype (%): 95%
  Population Mitotic Cells (%): 10%
  Population Normal (%): 92%
  Population Pyknosed Nuclei (%): 69%
  Population Tubulin-Different-Phenotype (%): 95%
  Total Cell Count: 182
[9]
  Population Apoptotic (%): 55%
  Population Fragmented Nuclei (%): 23%
  Population Healthy Nuclei (%): 40%
  Population Hoechst High Intensity Objects (%): 12%
  Population Membrane Permeable-Phenotype (%): 3%
  Population Mitochondria Different-Phenotype (%): 51%
  Population Mitotic Cells (%): 44%
  Population Normal (%): 87%
  Population Pyknosed Nuclei (%): 36%
  Population Tubulin-Different-Phenotype (%): 50%
  Total Cell Count: 216
[10]
  Population Apoptotic (%): 11%
  Population Fragmented Nuclei (%): 5%
  Population Healthy Nuclei (%): 78%
  Population Hoechst High Intensity Objects (%): 4%
  Population Membrane Permeable-Phenotype (%): 4%
  Population Mitochondria Different-Phenotype (%): 12%
  Population Mitotic Cells (%): 88%
  Population Normal (%): 95%
  Population Pyknosed Nuclei (%): 16%
  Population Tubulin-Different-Phenotype (%): 31%
  Total Cell Count: 492
[11]
  Population Apoptotic (%): 81%
  Population Fragmented Nuclei (%): 38%
  Population Healthy Nuclei (%): 3%
  Population Hoechst High Intensity Objects (%): 24%
  Population Membrane Permeable-Phenotype (%): 50%
  Population Mitochondria Different-Phenotype (%): 75%
  Population Mitotic Cells (%): 18%
  Population Normal (%): 75%
  Population Pyknosed Nuclei (%): 58%
  Population Tubulin-Different-Phenotype (%): 75%
  Total Cell Count: 173
[12]
  Population Apoptotic (%): 92%
  Population Fragmented Nuclei (%): 7%
  Population Healthy Nuclei (%): 29%
  Population Hoechst High Intensity Objects (%): 5%
  Population Membrane Permeable-Phenotype (%): 2%
  Population Mitochondria Different-Phenotype (%): 97%
  Population Mitotic Cells (%): 7%
  Population Normal (%): 94%
  Population Pyknosed Nuclei (%): 63%
  Population Tubulin-Different-Phenotype (%): 86%
  Total Cell Count: 164
